ChEMBL document CHEMBL1132379, “2-thioether 5'-O-(1-thiotriphosphate)adenosine derivatives as new insulin secretagogues acting through P2Y-Receptors” (J Med Chem, 1999)

The compounds below were run against T1, P2Y purinoceptor 1 (Meleagris gallopavo, UniProt P49652) (assay: Agonistic activity for P2Y purinoceptor 1 of turkey erythrocyte membranes).
Format: functional
How it was run: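 [³H]myoinositol-labeled washed turkey erythrocytes (18–24 h, 37 °C), membranes made by hypotonic lysis; phospholipase C measured as total [³H]inositol phosphates (ion-exchange) after 5 min at 30 °C with GTPγS, pH 7.0 Hepes medium. EC50 from four-parameter logistic fit; at least three experiments with different membrane preparations, duplicate assays.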

T1 sequence (P49652 whole entry): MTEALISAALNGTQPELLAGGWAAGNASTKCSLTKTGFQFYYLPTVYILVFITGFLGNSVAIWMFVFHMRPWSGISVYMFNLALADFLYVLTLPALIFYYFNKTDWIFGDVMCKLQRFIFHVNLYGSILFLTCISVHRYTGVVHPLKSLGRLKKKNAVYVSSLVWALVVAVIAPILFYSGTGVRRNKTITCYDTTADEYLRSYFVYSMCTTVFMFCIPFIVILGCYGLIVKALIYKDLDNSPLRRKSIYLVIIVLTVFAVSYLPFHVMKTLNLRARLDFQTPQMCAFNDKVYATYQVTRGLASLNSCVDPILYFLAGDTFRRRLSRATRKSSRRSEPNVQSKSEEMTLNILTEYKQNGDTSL

EC50 [nM]	SMILES
60	CCCCCCSc1nc(N)c2ncn([C@@H]3O[C@H](COP(=O)(O)O)[C@@H](O)[C@H]3O)c2n1
2360	Nc1nc(SCCc2ccc([N+](=O)[O-])cc2)nc2c1ncn2[C@@H]1O[C@H](COP(O)(O)=S)[C@@H](O)[C@H]1O
12	Nc1nc(SCCc2ccc([N+](=O)[O-])cc2)nc2c1ncn2C1O[C@H](COP(=O)(O)OP(=O)(O)OP(=O)(O)O)[C@@H](O)[C@H]1O (stereo partly drawn)
3000	Nc1nc(SCCc2ccc([N+](=O)[O-])cc2)nc2c1ncn2C1O[C@H](COP(=O)(O)O)[C@@H](O)[C@H]1O (stereo partly drawn)
10	CCCCCCSc1nc(N)c2ncn(C3O[C@H](COP(=O)(O)OP(=O)(O)OP(=O)(O)O)[C@@H](O)[C@H]3O)c2n1 (stereo partly drawn)
17	CCCCCCSc1nc(N)c2ncn([C@@H]3O[C@H](COP(O)(=S)OP(=O)(O)OP(=O)(O)O)[C@@H](O)[C@H]3O)c2n1 (stereo in doubt; 5aA)
21	CCCCCCSc1nc(N)c2ncn([C@@H]3O[C@H](COP(O)(=S)OP(=O)(O)OP(=O)(O)O)[C@@H](O)[C@H]3O)c2n1 (stereo in doubt; 5aB)
510	Nc1nc(SCCc2ccc([N+](=O)[O-])cc2)nc2c1ncn2[C@@H]1O[C@H](COP(O)(=S)OP(=O)(O)OP(=O)(O)O)[C@@H](O)[C@H]1O (stereo in doubt; 5bA)
890	Nc1nc(SCCc2ccc([N+](=O)[O-])cc2)nc2c1ncn2[C@@H]1O[C@H](COP(O)(=S)OP(=O)(O)OP(=O)(O)O)[C@@H](O)[C@H]1O (stereo in doubt; 5bB)

SMILES	EC50 [nM]
CCCCCCSc1nc(N)c2ncn(C3O[C@H](COP(O)(O)=S)[C@@H](O)[C@H]3O)c2n1 (stereo partly drawn)	2790
Nc1ncnc2c1ncn2C1O[C@H](COP(O)(=S)OP(=O)(O)OP(=O)(O)O)[C@@H](O)[C@H]1O (stereo partly drawn)	6280
Nc1ncnc2c1ncn2[C@@H]1O[C@H](COP(=O)(O)OP(=O)(O)OP(=O)(O)O)[C@@H](O)[C@H]1O [ADENOSINE TRIPHOSPHATE]	6350

Each compound was assayed against T1, P2Y purinoceptor 1 (assay: Compound was evaluated for its agonistic activity towards P2Y purinoceptor 1 in turkey erythrocyte membranes; NE=No effect).
Format: functional, cell membranes
How it was run: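 Turkey erythrocytes labeled 18–24 h at 37 °C with 2-[3H]myoinositol in inositol-free DMEM, then lysed in hypotonic buffer (5 mM sodium phosphate pH 7.4, 5 mM MgCl2, 1 mM EGTA) to make membranes. Phospholipase C was assayed with GTPγS and graded nucleotide concentrations at 30 °C for 5 min, pH 7.0 Hepes medium. Total [3H]inositol phosphates were measured by ion-exchange chromatography. EC50 came from four-parameter logistic fits, ≥3 experiments on separate membrane preparations, duplicate assays.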

SMILES	EC50
Nc1ncnc2c1ncn2[C@@H]1O[C@H](COP(O)(O)=S)[C@@H](O)[C@H]1O	Not Active
